From PubChem BioAssay
An excerpt weighted towards active compounds, which were near 12% of everything screened.
Lmaj promast: inhibitors of Leishmania major promastigote growth | Leishmania major promastigotes, resazurin fluorescence viability | inhibition, % at 10 µM | actives 9% (n = 200,000); in the data active = inhibition above about 50%;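 note: promastigotes grown with compound for 44 hours at 28 °C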
WT yeast gro inh: growth inhibition of WT yeast, mitochondrial fusion screen; inhibition, % at 10 µM; AID 1362; mitochondrial fusion phenotypic screen, WT strain; actives 2.1% (n = 190,000); in the data active = inhibition above about 58%; tested in S. cerevisiae
RAM inhibit: inhibitors of the yeast RAM network | S. cerevisiae dse1pr::URA3 reporter, 5-FOA growth OD615, 2 d; analog-sensitive cbk1-as2 kinase mutant strain | inhibition, % at 50 µM | actives 1.8% (n = 190,000);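 active = inhibition above a set limit, 3 SD over mean compound inhibition, cut at about 8.4% in these data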;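 note: 0% = DMSO-only wells with no growth and 100% = 10 µM 1-NA-PP1 full growth; inhibition rescues growth on 5-FOA so higher OD means more RAM inhibition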
ABCG2 inh: human ABCG2 inhibition, ABCB1 as counter-screen | Q9UNQ0 | IgMXP3 cells, JC-1 efflux, flow cytometry | inhibition, % at 6.6 µM | actives 0.1% (n = 190,000);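 active = inhibition above 80%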;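 note: 0% = DMSO and 100% = nicardipine control wells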
Target sequence (Q9UNQ0 whole entry, looked up): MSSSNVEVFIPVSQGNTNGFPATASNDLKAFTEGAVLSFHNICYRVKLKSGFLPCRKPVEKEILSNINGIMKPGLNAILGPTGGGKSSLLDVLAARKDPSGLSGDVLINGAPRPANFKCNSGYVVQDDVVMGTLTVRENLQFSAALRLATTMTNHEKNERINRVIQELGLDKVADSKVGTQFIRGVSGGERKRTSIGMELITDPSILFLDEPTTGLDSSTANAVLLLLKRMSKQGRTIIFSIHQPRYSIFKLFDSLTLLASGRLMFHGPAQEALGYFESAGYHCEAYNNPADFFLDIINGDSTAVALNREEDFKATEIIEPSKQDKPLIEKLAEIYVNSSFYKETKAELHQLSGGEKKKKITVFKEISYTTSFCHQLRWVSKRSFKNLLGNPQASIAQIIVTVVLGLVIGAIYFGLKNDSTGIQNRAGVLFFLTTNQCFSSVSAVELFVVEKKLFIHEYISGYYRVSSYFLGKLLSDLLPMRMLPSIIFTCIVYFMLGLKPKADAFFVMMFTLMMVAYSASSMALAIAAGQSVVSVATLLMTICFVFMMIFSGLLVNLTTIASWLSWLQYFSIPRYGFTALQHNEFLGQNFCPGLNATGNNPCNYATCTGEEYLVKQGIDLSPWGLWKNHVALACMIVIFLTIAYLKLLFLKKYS
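Measure – % inhibition of efflux relative to nicardipine and DMSO · Test system – ABCG2 IgMXP3 and barcoded ABCB1 CCRF-Adr cell mix · Control set – nicardipine as high control, DMSO as low control · Compound – one concentration, 6.6 µM final · Signal – flow cytometry of retained JC-1 fluorescence · Timing – 10 min exposure at 25 °C with rotation, no wash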
ABCB1 inh: blocks JC-1 efflux by human ABCB1 transporter; inhibition, % at 6.6 µM; AID 1326; actives 0.067% (n = 190,000); P08183; CCRF-Adr cells, flow cytometry; in the data active = inhibition above about 40%;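 note: 0% = vehicle and 100% = reference inhibitor; higher value means more JC-1 retained so stronger ABCB1 efflux block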
An asterisk follows results filed as active; nt = no result shown.

SMILES | Lmaj promast | WT yeast gro inh | RAM inhibit | ABCG2 inh | ABCB1 inh
O=C(Nc1ccccc1C(=O)NC(Cc1ccccc1)C(=O)NC1CCCCCC1)c1ccccc1 (centres undefined) | 47 | 5 | 2 | 12 | 11
O/C(=C\c1nc2ccccc2nc1/C=C(\O)c1ccccc1)c1ccccc1 | 98* | 74* | 4 | 0 | 2
O=C(CSc1nnc(-c2ccc(S(=O)(=O)N3CCCC3)cc2)o1)N1CCCC1 | 0 | nt | nt | nt | nt
CCN(CC)c1ccc(NC(=O)COc2ccccc2C)cc1S(=O)(=O)Nc1ccccc1OC | 42 | 21 | 7 | 4 | 2
NC(=O)C1(N2CCCCC2)CCN(C(=S)Nc2ccc(S(N)(=O)=O)cc2)CC1 | -5 | 10 | 2 | 1 | 0
CCN(CC)CC#CCC(O)(c1ccccc1)c1ccccc1 | 77* | -10 | 2 | 0 | 0
Cc1ccc(-c2nnc(-c3ccccc3)o2)cc1 | -3 | 1 | 3 | 12 | 1
COc1cccc(C(=O)NCCN2CCOCC2)c1 | 0 | -33 | -1 | 2 | 1
COc1ccccc1OCC(O)Cn1c(=N)n(Cc2ccccc2)c2ccccc21 (centres undefined) | 101* | 2 | 2 | 2 | 1
O=S(=O)(Nc1cccc(-c2cn3cccnc3n2)c1)c1ccccc1 | 88* | 1 | 3 | 14 | 0
CC(C)N1CCc2c(sc(NC(=O)c3ccc(S(=O)(=O)N4CCc5ccccc54)cc3)c2C(N)=O)C1 | 100* | -1 | 3 | 0 | 1
Cc1c(NC(=O)c2c(N)sc3c2CCCC3)c(=O)n(-c2ccccc2)n1C | -6 | -17 | 0 | -1 | 0
CNC(=S)N1N=C(c2ccc(Br)cc2)CC1c1ccc(OC)cc1 (centres undefined) | 99* | 38 | 3 | 12 | 3
O=C(CSc1n[nH]c(-c2ccccc2)n1)Nc1ccc(Br)cn1 | 54* | 2 | 5 | 2 | 0
COCCCN(C(=S)Nc1c(C)cc(C)cc1C)C(C)c1ccccn1 (centres undefined) | 52* | 20 | 0 | 5 | 1
O=C1N(Cc2cccc(Cl)c2)C[C@@H]2C[C@@H](c3ccc4nonc4c3)N3CCC[C@@]123 | 60* | 1 | 0 | 25 | -1
O=C(CC1S/C(=N/N=C/c2cccs2)NC1=O)Nc1ccc(Cl)c(Cl)c1 (centres undefined) | 25 | -6 | 1 | -3 | -1
CC(C)(C)n1nnnc1C(c1ccc(C#N)cc1)N1CCCC2(CCCCC2)C1 (centres undefined) | 78* | 18 | 2 | 2 | 1
CC1CCN(Cc2nnnn2-c2cccc([N+](=O)[O-])c2)CC1 | -2 | 2 | 1 | 15 | 1
Clc1cccc(OCCN2CCNCC2)c1 | 100* | -10 | 3 | 6 | 0
O=C(COC(=O)CCCN=C1NS(=O)(=O)c2ccccc21)NC(=O)NC1CCCC1 | -6 | 6 | 1 | 1 | 0
CCOc1ccc(S(=O)(=O)N(C)c2ccc(OCC(=O)NCC3CCCO3)cc2)cc1 (centres undefined) | -5 | -4 | 5 | 1 | 0
CCCCN(CC)S(=O)(=O)c1ccc(C(=O)Nc2nnc(-c3ccccc3Cl)o2)cc1 | 99* | 16 | 2 | -1 | 0
COc1ccc(NC(=O)c2cccs2)cc1NC(=O)c1ccco1 | 52* | 0 | 1 | 21 | 1
CC(Sc1nnnn1-c1ccc(Cl)cc1)C(=O)NCC(=O)Nc1ccc(F)c(F)c1F (centres undefined) | -8 | 9 | 6 | 4 | 1
SMILES | Lmaj promast | WT yeast gro inh | RAM inhibit | ABCG2 inh | ABCB1 inh
O=C(/C=C/c1cccc([N+](=O)[O-])c1)Nc1cccc(NC(=O)c2ccco2)c1 | 39 | -2 | -1 | -6 | 0
CN(C)c1ccccc1C(=O)N1CCCC(C(=O)c2ccc3ccccc3c2)C1 (centres undefined) | 13 | 26 | 0 | 4 | 2
O=C(CCc1ccccc1)NC(=S)NCc1ccco1 | 2 | 8 | 3 | 14 | 0
Cc1c2ccccc2cc[n+]1CCCS(=O)(=O)[O-] | 2 | -14 | 1 | 6 | 1
Cc1ccccc1C(=O)NC(=S)NCCN1CCOCC1 | 83* | 0 | 1 | -4 | -1
O=C1c2cccnc2C(Nc2ccccc2Br)N1Cc1ccco1 (centres undefined) | 10 | -4 | 4 | 2 | 1
CC(CCc1ccccc1)NC(=O)C(=O)NCCc1ccccc1 (centres undefined) | -7 | 13 | 3 | 3 | 1
O=C(COC(=O)c1cccc(Cl)c1)Nc1cc(Cl)ccc1Oc1ccccc1 | -4 | 19 | 10* | 0 | 2
Cc1cc(C)c(NC(=O)CN(C2CCCCC2)C2CCCCC2)c(C)c1 | 96* | 36 | 0 | nt | nt
COc1ccc(C(=O)/C=C/C(=O)N(Cc2ccccc2OC)C(C(=O)NC2CCCCC2)c2ccncc2)c(O)c1 (centres undefined) | 99* | 15 | 0 | -2 | 0
Cn1cccc1C(=O)OCC(=O)NC(=O)NC1CCCCC1 | -2 | -8 | 0 | 7 | 1
Cc1csc(NC(=O)c2nc3nc(C)cc(C)n3n2)n1 | 77* | -8 | 1 | 4 | 0
Oc1c(C(Nc2cccc(C(F)(F)F)c2)c2cccnc2)ccc2cccnc12 (centres undefined) | 100* | -5 | -1 | -3 | 0
COc1cc2c(cc1OC)C(C1C(=O)CC(C)(C)CC1=O)N(C(=O)CCl)CC2 (centres undefined) | 26 | -15 | 2 | 2 | 1
c1ccc(CCNc2ccnc3cc4ccccc4cc23)cc1 | 100* | 63 | 2 | 1 | 0
CCOC(=O)Cc1ncccc1C(=O)Nc1ccc(Oc2ccccc2)cc1 | 25 | -9 | 1 | 5 | 3
COc1ccc(CN2CCC(CO)(Cc3ccccc3)CC2)cc1Cn1cccn1 | 6 | 11 | 3 | 1 | 6
O=C(Nc1ccccc1Cc1ccccc1)c1ccccc1NS(=O)(=O)c1ccc(Cl)s1 | -2 | 76* | 7 | 3 | 1
COc1ccc(COc2cc(-c3cccc(OC)c3)nc3ccc(N)cc23)cc1 | 76* | 25 | 2 | 5 | 0
COC(=O)c1ccc(C)c(NS(=O)(=O)c2ccc(OC)c(OC)c2)c1 | 100* | -9 | 1 | 19 | 3
N#CCOC(=O)c1c2c(nc3ccccc13)CCC2 | -8 | 3 | 0 | 2 | 0
COc1ccc(NC(=O)C(Sc2nnc(-c3ccncc3)n2-c2ccccc2C)c2ccccc2)cc1Cl (centres undefined) | 99* | -12 | 4 | 16 | 36
COc1ccc(Nc2nc(-c3cccs3)nc3ccccc23)cc1 | 40 | 46 | 1 | 0 | 0
CN(CCC#N)C(=S)NC(=O)c1ccc(S(=O)(=O)N2CCOCC2)cc1 | 0 | -1 | 1 | -2 | -1
OCC1(CCc2ccccc2)CCN(Cc2ccc(OC(F)F)cc2)CC1 | 82* | 7 | 2 | 9 | 1
